Screens deposited in PubChem by Broad Institute.
An excerpt weighted towards active compounds, which were near 1.3% of everything screened.
XiGFP reactiv: X-chromosome reactivation activator; activation, % at 7.58 µM; 360,000 compounds, 0.055% hits; XiGFP mouse fibroblasts, % GFP-positive cells imaging, 3 d; cells co-treated with 5-aza-dC sensitizer; scaled so ellipticine positive control = 100%;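 active = mean normalized replicate activation at least 10% and every replicate at or above 10%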
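Assay system – SV40-immortalized XiGFP fibroblast cells, line 68-5-11 · Buffer or medium – DMEM supplemented with 5-aza-dC as sensitizing agent · Dosing – one concentration, pinned · Benchmarks – positive control ellipticine, 6 µM final · Times – 3 days compound exposure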
CASP6 VEID inh: caspase-6 (human) enzyme inhibition. 350,000 compounds, 0.53% hits. purified caspase-6, Z-VEID-R110 cleavage fluorescence. inhibition, % at 12.5 µM. P55212. AID 686996;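 active = mean inhibition across replicates at least about 35%, with every replicate also reaching that limit, limit read from the data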
S100A4 MyoIIA: S100A4-myosin IIA interaction inhibition; P26447; S100A4/TAMRA-MyoIIA peptide fluorescence polarization; inhibition, % at 10.7 µM; 360,000 compounds, 0.14% hits; AID 652163;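 active = mean inhibition of at least 70% across replicates, with every replicate also reaching that level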
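System – human S100A4 monomer protein, biochemical binding assay · Buffer or medium – Calcium-containing HEPES buffer, pH 7.2 · Timing – 5 min between mix addition and reading · Also added – TAMRA-labelled myosin IIA heavy-chain peptide probe, 5 nM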
RAD54 inh: RAD54 (human) branch migration inhibition; inhibition, % at 10.4 µM; RAD54 Holliday junction branch migration, FAM/BHQ fluorescence; AID 602329; 360,000 compounds, 0.14% hits;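 active = mean normalized replicate activity at least 40 and at least half of replicates scoring 40 or more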;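 note: inhibitors cause a drop in the FAM fluorescence signal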
RAD52 anneal inh: inhibitors of human RAD52 DNA annealing. P43351. recombinant RAD52 DNA annealing, FRET fluorescence. inhibition, % at 18.7 µM. 360,000 compounds, 0.46% hits;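 active = every replicate showing at least 50% inhibition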
Target sequence (P43351 whole entry, looked up): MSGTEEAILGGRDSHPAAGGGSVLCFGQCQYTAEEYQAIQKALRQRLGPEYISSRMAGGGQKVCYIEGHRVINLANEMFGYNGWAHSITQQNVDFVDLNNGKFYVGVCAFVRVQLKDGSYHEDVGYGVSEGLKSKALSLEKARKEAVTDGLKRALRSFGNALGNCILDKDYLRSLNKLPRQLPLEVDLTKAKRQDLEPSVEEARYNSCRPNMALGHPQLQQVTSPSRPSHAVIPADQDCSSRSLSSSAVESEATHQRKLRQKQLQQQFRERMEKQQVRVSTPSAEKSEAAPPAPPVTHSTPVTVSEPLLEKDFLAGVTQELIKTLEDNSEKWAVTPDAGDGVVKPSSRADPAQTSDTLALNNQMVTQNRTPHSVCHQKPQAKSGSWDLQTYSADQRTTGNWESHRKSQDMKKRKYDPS
MLL AF4-AF9 inh: blocks AF4 peptide binding to human AF9; P42568; AlphaScreen, biotin-AF4 peptide binding to FLAG-AF9; inhibition, % at 10 µM; 350,000 compounds, 0.47% hits;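 active = every replicate reaching a set inhibition limit, whatever the replicate mean, cut at about 25% in these data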
A number is an active result; - = inactive; . = no result shown.

SMILES | XiGFP reactiv | CASP6 VEID inh | S100A4 MyoIIA | RAD54 inh | RAD52 anneal inh | MLL AF4-AF9 inh
C[C@H]1CN([C@@H](C)CO)C(=O)Cc2cc(NC(=O)Nc3cccc4ccccc34)ccc2O[C@@H]1CN(C)Cc1ccc(Cl)c(Cl)c1 | - | - | - | - | - | -
O=C(C[C@H]1CC[C@@H]2[C@H](COC[C@@H](O)CN2C(=O)Nc2cccc(Cl)c2)O1)NCCCN1CCOCC1 | - | - | - | - | - | -
O=C(CSc1nc(O)c(Cc2ccccc2)c(=O)[nH]1)Nc1nnc(SCc2ccccc2)s1 | - | 51 | - | - | - | -
Cc1ccc(NC(=O)CCCN2C(=O)/C(=C/C=C/c3ccccc3)SC2=S)cc1 | - | . | . | - | . | .
CCn1c(SCC(=O)OCc2ccccc2)nnc1-c1ccco1 | . | 57 | - | - | - | -
CN(C)CC(=O)N1CC2(C1)[C@H](c1ccccc1)[C@@H](CO)N2S(C)(=O)=O | - | - | - | . | - | -
COc1ccc2nc3cccc(OC)c3nc2c1 | - | 49.9 | - | - | - | -
O=C(N/N=C\C=C\c1ccc([N+](=O)[O-])o1)c1cccs1 | - | 56 | - | - | - | -
CC(/C=C/c1ccco1)=N\NC(=O)c1cc(Cl)ccc1O | - | 52.2 | - | . | - | -
Cc1cccc(NC(=O)CNC(=O)c2sc3ccccc3c2Cl)n1 | - | - | - | - | - | -
Cc1ccc(Oc2ncccc2N)c2c1CCC2 | - | - | - | - | - | -
CCc1ccccc1NC(=O)CNC(=O)CCc1nc2sc3c(c2c(=O)[nH]1)CCCC3 | - | 36.5 | - | - | - | -
Oc1cccc2c(NC(=S)Nc3ccc(OC(F)F)cc3)cccc12 | - | 81 | - | . | - | -
COc1cccc(C(=O)N2CCN(Cc3ccc(OC)cc3OC)CC2)c1 | - | 42 | - | - | - | -
Cc1ccc(S(=O)(=O)N2C[C@@H](O)COC[C@H]3O[C@@H](CC(=O)NCC4CCCCC4)CC[C@@H]32)cc1 | - | - | - | - | 52.7 | -
CN(C)C(=O)C[C@H]1C=C[C@@H](NC(=O)C2CCOCC2)[C@@H](CO)O1 | - | - | - | . | - | -
CCCC(=O)Nc1ccc2c(c1)OC[C@@H](C)N(CCc1ccccc1)C[C@H](C)[C@@H](OC)CN(C)C2=O | - | . | . | . | . | .
Cc1ccc2c(c1)c1c(n2CC(O)CN2CCC(C)CC2)CCCC1 (stereo not given) | - | 46 | - | - | - | -
CC(=O)Nc1cccc(NC(=O)c2cc([N+](=O)[O-])ccc2N2CCCCC2)c1 | - | 36 | - | - | - | -
COc1ccc(NC(=O)Nc2ccc3c(c2)C(=O)N([C@@H](C)CO)C[C@@H](C)[C@@H](CN(C)CC2CC2)OCCCC[C@@H](C)O3)cc1 | - | - | - | - | - | 26
O=C(O)C1C2C=CC(C2)C1C(=O)Nc1ccccc1Br (stereo not given) | - | 48 | - | - | - | -
CCCCNC(=O)c1ccc2nc(-c3ccco3)c(-c3ccco3)nc2c1 | - | 72 | - | - | - | -
CC(=O)c1ccc(S(=O)(=O)Nc2cccc(-n3cnnn3)c2)cc1 | - | 56 | - | - | - | -
C[C@@H]1CN(C)C(=O)c2cccc(NS(C)(=O)=O)c2O[C@@H]1CN(C)S(C)(=O)=O | - | . | . | . | . | .
CO[C@H]1CN(C)C(=O)c2cc(NC(=O)Nc3ccccc3)ccc2OC[C@H](C)N(C(=O)Nc2c(C)noc2C)C[C@@H]1C | - | - | - | - | - | -
SMILES | XiGFP reactiv | CASP6 VEID inh | S100A4 MyoIIA | RAD54 inh | RAD52 anneal inh | MLL AF4-AF9 inh
COc1ccc(NC(=O)Nc2ccc3c(c2)C(=O)N([C@H](C)CO)C[C@H](C)[C@H](CN(C)S(=O)(=O)c2ccc(OC)cc2)OCCCC[C@H](C)O3)cc1 | - | . | . | - | . | .
C(=N\N1CCN(c2ccccn2)CC1)/c1cccc2ccccc12 | - | - | - | - | - | 27
C#CCOCCOCCOCCNc1nc(N2CCOCC2)nc(N2CCN(C(=O)[C@H](CCCCN)n3cc([C@@H](N)C(C)CC)nn3)CC2)n1 (stereo not given in full) | - | - | - | - | - | -
COCC#Cc1cnc2c(c1)C(=O)N([C@H](C)CO)C[C@@H](C)[C@@H](CN(C)C)O2 | - | - | - | - | - | -
COC(=O)c1cccc(C(=O)N2CCCC(C(=O)c3ccccc3OC)C2)c1 (stereo not given) | - | - | - | - | - | -
CC(C)OCCCNC(=O)CN1C(=O)COc2ccc(S(=O)(=O)N3CCCCCC3)cc21 | - | 37 | - | - | - | -
